In article PMC4201300 (Biochemistry, 2014):
Square brackets hold non-standard residues; d marks the D form. Peptide text beside a SMILES is read from it. pT = C[C@@H](OP(=O)(O)O)[C@H](N)C(=O)O

Assays:
[1] = molecular target: IRAK1pT141 peptide (amino acids 137–145 of IRAK1 with phosphothreonine at 141) (human) (UniProt P51617); experiment: fluorescence polarisation
[2] = molecular target: T1, Pellino1 FHA domain (amino acids 2–287) (Mus musculus, UniProt Q8C669); experiment: Fluorescence polarization peptide binding assay, Pellino1 FHA domain; conditions: ratio of KD values
T1 sequence (Q8C669 2-287): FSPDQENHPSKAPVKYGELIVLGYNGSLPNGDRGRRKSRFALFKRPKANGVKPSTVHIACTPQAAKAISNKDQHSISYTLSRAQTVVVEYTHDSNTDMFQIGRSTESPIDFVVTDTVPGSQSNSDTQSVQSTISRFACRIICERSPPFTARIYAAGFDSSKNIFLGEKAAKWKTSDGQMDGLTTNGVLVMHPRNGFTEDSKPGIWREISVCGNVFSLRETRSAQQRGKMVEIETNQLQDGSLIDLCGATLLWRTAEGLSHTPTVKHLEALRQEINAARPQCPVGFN
Summary of the method: (§1)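 His6-tagged FHA domains were expressed in E. coli BL21(DE3) pLys. The tag was removed with TEV during dialysis (4 °C for Pellino1, 22 °C for Pellino3a/3b), then cation exchange (pH 6 Pellino1/3b, pH 5.5 Pellino3a) and gel filtration. 50 nM N-terminally fluorescein-labelled phosphopeptide was titrated with 0–190 μM domain in PBS pH 7.4 at 25 °C. Baseline-corrected polarization was fit to a simple isotherm; mean KD from ≥3 experiments, expressed relative to pT141+3Y KD.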

[3] = molecular target: T2, Pellino3a FHA domain (amino acids 40–305) (Homo sapiens, UniProt Q8N2H9); experiment: Fluorescence polarization peptide binding assay, Pellino3a FHA domain; conditions: ratio of KD values
T2 sequence (Q8N2H9 40-305): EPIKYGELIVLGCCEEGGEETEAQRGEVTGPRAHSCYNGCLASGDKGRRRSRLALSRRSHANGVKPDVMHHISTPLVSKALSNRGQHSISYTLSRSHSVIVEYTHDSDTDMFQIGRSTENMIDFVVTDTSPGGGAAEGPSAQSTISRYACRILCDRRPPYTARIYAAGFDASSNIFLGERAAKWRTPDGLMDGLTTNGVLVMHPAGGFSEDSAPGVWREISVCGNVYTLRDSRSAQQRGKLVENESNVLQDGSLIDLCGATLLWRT
Summary of the method: as §1

[4] = molecular target: T3, Pellino2 FHA domain (amino acids 15–275 of Pellino2) (Homo sapiens, UniProt Q9HAT8); experiment: Fluorescence polarization peptide binding assay, Pellino2 FHA domain; conditions: for fold change in KD relative to pT141+3Y (preference for the pTxxY motif): binding weaker than for pT141+3Y, Figure 4A
T3 sequence (Q9HAT8 15-275): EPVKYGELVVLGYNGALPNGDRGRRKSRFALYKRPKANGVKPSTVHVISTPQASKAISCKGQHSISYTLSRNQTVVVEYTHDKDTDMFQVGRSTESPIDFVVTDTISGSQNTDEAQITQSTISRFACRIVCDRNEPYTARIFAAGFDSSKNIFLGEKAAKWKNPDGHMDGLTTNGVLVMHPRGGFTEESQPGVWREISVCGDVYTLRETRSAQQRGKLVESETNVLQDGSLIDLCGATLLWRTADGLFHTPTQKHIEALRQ

[5] = molecular target: T4, Pellino3b FHA domain (amino acids 2–304) (Homo sapiens, UniProt Q8N2H9); experiment: Fluorescence polarization peptide binding assay, Pellino3b FHA domain; conditions: ratio of KD values
T4 sequence (Q8N2H9 2-304 isoform Q8N2H9-2): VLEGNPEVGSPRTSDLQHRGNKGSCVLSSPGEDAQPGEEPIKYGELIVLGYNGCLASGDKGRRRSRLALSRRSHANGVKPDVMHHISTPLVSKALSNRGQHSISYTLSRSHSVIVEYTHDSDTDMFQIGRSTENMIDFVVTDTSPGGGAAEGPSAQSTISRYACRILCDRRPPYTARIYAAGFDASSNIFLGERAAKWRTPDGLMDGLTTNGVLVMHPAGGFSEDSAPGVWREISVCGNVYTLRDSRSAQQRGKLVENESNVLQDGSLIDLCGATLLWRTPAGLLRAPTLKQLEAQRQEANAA
Summary of the method: as §1

[6] = molecular target: Pellino2 FHA domain, 15-275 (UniProt Q9HAT8); experiment: fluorescence polarization titration; conditions: reference: pT141+3S peptide (native S144); sites S144
Pellino2 = Pellino2 (UniProt Q9HAT8); experiment: GST pull-down from lysate, Xpress and pT blots; conditions: reference: wild-type IRAK1-197; sites T141
[7] = molecular target: T5, Pellino3b FHA domain (amino acids 2–304) (human, UniProt Q8N2H9-2 2-304); experiment: fluorescence polarisation
T5 sequence (looked up): T4 sequence (Q8N2H9 2-304 isoform Q8N2H9-2)

[8] = molecular target: T6, Pellino1 FHA domain (amino acids 2–287, mouse) (mouse, UniProt Q8C669 2-287); experiment: fluorescence polarisation
T6 sequence (looked up): T1 sequence (Q8C669 2-287)

[9] = molecular target: scrambled version of the pT141 peptide; experiment: fluorescence polarisation
[10] = molecular target: T7, Pellino2 FHA domain (amino acids 15–275 of Pellino2) (human, UniProt Q9HAT8 15-275); experiment: fluorescence polarisation
T7 sequence (looked up): T3 sequence (Q9HAT8 15-275)

Pellino2 FHA domain, 15-275, sequence (Q9HAT8 whole entry, looked up, the tested form may be a part): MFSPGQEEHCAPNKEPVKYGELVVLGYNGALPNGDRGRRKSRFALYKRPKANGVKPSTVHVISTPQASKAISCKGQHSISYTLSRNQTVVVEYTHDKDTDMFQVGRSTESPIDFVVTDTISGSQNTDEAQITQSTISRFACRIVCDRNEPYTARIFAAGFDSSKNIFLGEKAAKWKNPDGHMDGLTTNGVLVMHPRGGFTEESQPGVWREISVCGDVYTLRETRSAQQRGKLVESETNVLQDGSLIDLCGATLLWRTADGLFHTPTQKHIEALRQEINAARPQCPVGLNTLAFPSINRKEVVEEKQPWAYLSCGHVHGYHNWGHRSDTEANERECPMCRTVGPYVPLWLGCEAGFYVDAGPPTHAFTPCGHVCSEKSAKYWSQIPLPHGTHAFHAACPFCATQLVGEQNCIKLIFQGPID
IRAK1pT141 peptide (amino acids 137–145 of IRAK1 with phosphothreonine at 141) (human), sequence (P51617 whole entry, looked up, the tested form may be a part): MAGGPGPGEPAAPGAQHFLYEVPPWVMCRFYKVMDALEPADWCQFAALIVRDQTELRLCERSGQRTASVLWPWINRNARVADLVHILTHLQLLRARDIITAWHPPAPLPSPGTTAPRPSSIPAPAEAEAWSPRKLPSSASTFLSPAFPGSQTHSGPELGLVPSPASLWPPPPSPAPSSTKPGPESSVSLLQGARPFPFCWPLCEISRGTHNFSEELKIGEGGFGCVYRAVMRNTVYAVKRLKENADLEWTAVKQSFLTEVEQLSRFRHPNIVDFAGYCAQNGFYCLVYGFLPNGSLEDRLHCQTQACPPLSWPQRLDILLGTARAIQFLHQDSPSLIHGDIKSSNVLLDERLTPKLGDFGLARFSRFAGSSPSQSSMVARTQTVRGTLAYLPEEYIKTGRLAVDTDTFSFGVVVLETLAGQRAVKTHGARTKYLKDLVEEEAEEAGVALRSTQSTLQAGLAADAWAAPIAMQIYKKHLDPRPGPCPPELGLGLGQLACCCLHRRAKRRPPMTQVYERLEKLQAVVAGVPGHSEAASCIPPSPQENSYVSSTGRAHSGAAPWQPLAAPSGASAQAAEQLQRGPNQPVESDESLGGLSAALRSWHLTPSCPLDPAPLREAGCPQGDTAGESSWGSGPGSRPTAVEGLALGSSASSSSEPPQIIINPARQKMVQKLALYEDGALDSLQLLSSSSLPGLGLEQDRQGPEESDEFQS

“Pellino2 FHA domain (amino acids 15–275 of Pellino2) (from UniProt Q9HAT8 15-275) (domain or fragment)” showed a Kd [1] of 820 nM.

For CC(C)C[C@H](NC(=O)[C@H](Cc1ccccc1)NC(=O)[C@@H](NC(=O)[C@H](CO)NC(=O)[C@H](CO)NC(=O)[C@H](C)NC(=O)[C@H](CO)NC(=O)[C@@H](N)Cc1ccc(O)cc1)[C@@H](C)OP(=O)(O)O)C(=O)N[C@@H](CC(=O)O)C(=O)N1CCC[C@H]1C(N)=O [IRAK1pT141+3D] (H-YSASS[pT]FLDP-NH2; N-terminus assumed), the “times weaker binding than for the pT141+3Y peptide” value (“times weaker binding than” for short) [2] was “at least 13 times”, the “times weaker binding than” value [3] was “at least 13 times” and the “fold change in KD relative to pT141+3Y (preference for the pTxxY motif)” value [4] was 23 fold. The “times weaker binding than” value [5] was “at least 13 times”.

Work on “IRAK1 137-145 (from UniProt P51617) pT141+3D peptide” yielded a fold change (fold weaker KD) [6] of 5.

CC(C)C[C@H](NC(=O)[C@H](Cc1ccccc1)NC(=O)[C@@H](NC(=O)[C@H](CO)NC(=O)[C@H](CO)NC(=O)[C@H](C)NC(=O)[C@H](CO)NC(=O)[C@@H](N)Cc1ccc(O)cc1)[C@@H](C)OP(=O)(O)O)C(=O)N[C@@H](Cc1ccc(O)cc1)C(=O)N1CCC[C@H]1C(N)=O [IRAK1pT141+3Y] (H-YSASS[pT]FLYP-NH2; N-terminus assumed) was tested, and the “KD fold stronger than that for pT141+3S” value ([4]; ratio of KD values) was 4.6 fold.

With IRAK1 1-197 (from UniProt P51617) T141A the “binding against the reference” value (Pellino2) was “weaker”.

With CC[C@H](C)[C@H](NC(=O)[C@H](CC(C)C)NC(=O)[C@H](Cc1ccccc1)NC(=O)[C@@H](NC(=O)[C@H](CO)NC(=O)[C@H](CO)NC(=O)[C@H](C)NC(=O)[C@H](CO)NC(=O)[C@@H](N)Cc1ccc(O)cc1)[C@@H](C)OP(=O)(O)O)C(=O)N1CCC[C@H]1C(N)=O [IRAK1pT141+3I] (H-YSASS[pT]FLIP-NH2; N-terminus assumed) the “fold change in KD relative to pT141+3Y (preference for the pTxxY motif)” value [4] was 12 fold.

fluorescein-YSSAS[pT]FLIP-NH2 (also: fluorescein: FITC or 5,6-FAM) [pT141+3I peptide (IRAK1pT141 with isoleucine at position +3)] was tested, and the binding result [7] was “binds” and the Kd [8] was 1800 nM.

B1: Pellino2 FHA domain (amino acids 15–275 of Pellino2) (domain or fragment)
chain: T3 sequence (Q9HAT8 15-275)
With B1 the fold weaker affinity than for pT141 [9] was greater than 100 fold.

With fluorescein-YSSAS[pT]FLYP-NH2 (also: fluorescein: FITC or 5,6-FAM) [pT141+3Y peptide (IRAK1pT141 with tyrosine at position +3)] the Kd [10] was 180 nM, the binding result [7] was “binds” and the Kd [8] was 770 nM.
